Reference: ChEMBL document CHEMBL4130564, “Indolylalkyltriphenylphosphonium Analogues Are Membrane-Depolarizing Mycobactericidal Agents” (ACS Med Chem Lett, 2017)
Active and inactive are the calls of the source. The calls are words filed in the database; no cut-off is given here.

How the values were obtained:
[1] = test system: Mycobacterium tuberculosis; experiment: Bactericidal activity against Mycobacterium bovis BCG ATCC 35734 assessed as suppression of reductive capacity by measuring decrease in formazan formation at 100 uM after 0.5 to 1 hr by MTT reduction assay; format: functional; set-up: scale not given: the % may be the effect or the level left
Summary of the method: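 BCG cultures exposed to 0.2–100 μM for 30 min and 1 h, then MTT added; formazan production read at 595 nm against drug-free basal absorbance; CCCP 100 μM reference; representative of two independent experiments.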

[2] = test system: Mycobacterium tuberculosis; experiment: Bactericidal activity against Mycobacterium bovis BCG ATCC 35734 assessed as reduction in membrane potential by measuring red to green fluorescent ratio at 100 uM measured at 3 hrs by DiOC2-dye based fluorescence assay; format: functional, organism-based; conditions: BCG str. ATCC 35743

SMILES: N#CC(C#N)=NNc1cccc(Cl)c1 [CARBONYL CYANIDE M-CHLOROPHENYLHYDRAZONE]
- Activity [1]: 50%
- Activity [2]: Active
